Activity calls are given as the source filed them. No cut-off for these calls is given here.
How the values were obtained:
[1] = test system: SK-BR-3; test: Antiproliferative activity against human SKBR3 cells after 72 hrs by MTS/PMS assay; type: functional, cell-based; conditions: SK-BR-3, 72 h
Outline: (§1)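 Cells grown in medium with non-essential amino acids, 2 mM L-glutamine, streptomycin, penicillin and 10% FBS at 37 °C, 5% CO2; seeded 2000/well, attached overnight. Test agent added over a concentration range in DMSO (1% final), 72 h exposure. Viable cells counted by MTS/PMS read-out against 1% DMSO wells as 100% proliferation. IC50 taken as mean ± SD of at least two separate experiments, each in triplicate.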

[2] = molecular target: T1, Heat shock protein HSP90 (Homo sapiens) (UniProt P07900+P08238); test: Inhibition of Hsp90 in human MCF7 cells assessed as induction of Her2 degradation at 0.5 fold IC50 after 24 hrs by Western blot method; type: cell-based
Outline: (§2)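 MCF-7 cells treated 24 h with compound in DMSO (1% final); geldanamycin 500 nM served as positive control and DMSO as vehicle control. Cells harvested in cold PBS and lysed 1 h on ice in RIPA with 1 mM PMSF, 2 mM orthovanadate and protease inhibitors. Lysates clarified 14,000g, 15 min, 4 °C. Protein (20 µg, BCA) resolved under reducing conditions and blotted on PVDF for Her2, Raf and Akt, with actin as loading control. Detection by HRP secondary antibody and chemiluminescence.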

[3] = molecular target: T1, Heat shock protein HSP90 (Homo sapiens); test: Inhibition of Hsp90 in human MCF7 cells assessed as induction of Her2 degradation at 5 fold IC50 after 24 hrs by Western blot method; type: cell-based; outline: as §2
[4] = molecular target: T1, Heat shock protein HSP90 (Homo sapiens); test: Inhibition of Hsp90 in human MCF7 cells assessed as induction of Akt degradation at 0.5 fold IC50 after 24 hrs by Western blot method; type: cell-based; outline: as §2
[5] = test system: HT-29; test: Antiproliferative activity against human HT-29 cells after 72 hrs by MTS/PMS assay; type: functional, cell-based; conditions: HT-29, 72 h; outline: as §1
[6] = test system: A549; test: Antiproliferative activity against human A549 cells after 72 hrs by MTS/PMS assay; type: functional, cell-based; conditions: A549, 72 h; outline: as §1
[7] = molecular target: T1, Heat shock protein HSP90 (Homo sapiens); test: Inhibition of Hsp90 in human MCF7 cells assessed as induction of Akt degradation at 5 fold IC50 after 24 hrs by Western blot method; type: cell-based; outline: as §2
[8] = Antiproliferative activity against human PC3MM2 cells after 72 hrs by MTS/PMS assay; type: functional, cell-based; conditions: PC3MM2, 72 h; outline: as §1
[9] = molecular target: T1, Heat shock protein HSP90 (Homo sapiens); test: Inhibition of Hsp90 in human MCF7 cells assessed as induction of Raf degradation at 5 fold IC50 after 24 hrs by Western blot method; type: cell-based; outline: as §2
[10] = test system: MCF7; test: Antiproliferative activity against human MCF7 cells after 72 hrs by MTS/PMS assay; type: functional, cell-based; conditions: MCF7, 72 h; outline: as §1
[11] = molecular target: T1, Heat shock protein HSP90 (Homo sapiens); test: Inhibition of Hsp90 in human MCF7 cells assessed as induction of Raf degradation at 0.5 fold IC50 after 24 hrs by Western blot method; type: cell-based; outline: as §2

Row | IC50 [1] | inhibition [2] | inhibition [3] | inhibition [4] | IC50 [5] | IC50 [6] | inhibition [7] | inhibition [9] | IC50 [10] | inhibition [11] | Compound | IC50 [8]
1 | 890 nM | inactive | inactive | Active | 240 nM | 220 nM | Active | Active | 630 nM | Active | Cc1c(OC2CCN(C)CC2)ccc2cc(NC(=O)CCC/C=C/CCCC(=O)Nc3cc4ccc(OC5CCN(C)CC5)c(C)c4oc3=O)c(=O)oc12 | 440 nM
2 | 180 nM | Active | Active | Active | 7100 nM | 21500 nM | Active | Active | 290 nM | Active | Cc1c(OC2CCN(C)CC2)ccc2cc(NC(=O)C/C=C/CC(=O)Nc3cc4ccc(OC5CCN(C)CC5)c(C)c4oc3=O)c(=O)oc12 | 7510 nM
3 | 150 nM | Active | Active | Active | 50 nM | 5540 nM | Active | Active | 270 nM | Active | Cc1c(OC2CCN(C)CC2)ccc2cc(NC(=O)CC/C=C/CCC(=O)Nc3cc4ccc(OC5CCN(C)CC5)c(C)c4oc3=O)c(=O)oc12 | 4190 nM
4 | 910 nM | Active | Active | Active | 270 nM | 210 nM | Active | Active | 880 nM | Active | COc1ccc(C(=O)Nc2cc3ccc(O[C@@H]4OC(C)(C)[C@H](OC)[C@@H](O)[C@H]4O)c(OC)c3oc2=O)cc1-c1cc(C(=O)Nc2cc3ccc(O[C@@H]4OC(C)(C)[C@H](OC)[C@@H](O)[C@H]4O)c(OC)c3oc2=O)ccc1OC | 270 nM
5 | 460 nM | inactive | inactive | inactive | 12200 nM | 19400 nM | inactive | inactive | 840 nM | inactive | Cc1c(OCCCN(C)C)ccc2cc(NC(=O)C/C=C/CC(=O)Nc3cc4ccc(OCCCN(C)C)c(C)c4oc3=O)c(=O)oc12 | 15200 nM

Reference: ChEMBL document CHEMBL1821679, “Targeting the heat shock protein 90 dimer with dimeric inhibitors” (J Med Chem, 2011)
